# Yeast lifespan up = extends the lifespan of yeast; inhibition of the nicotinamide effect, % at 10 µM; S. cerevisiae growth with nicotinamide, OD615; deaD strain in restrictive glucose medium; AID 775; 130,000 compounds, 0.68% hits;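 active means inhibition above a set limit, placed 3 SD over the median of all compounds, cut at about 26% in these data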;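 further: 0% = nicotinamide-treated wells and 100% = cells grown without nicotinamide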
#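 Assay system: engineered S. cerevisiae DeaD replicative-lifespan strain, galactose-grown log-phase cells; medium: restrictive CSMM-D dextrose medium; also added: nicotinamide, 1.5 mM, co-present with compound; schedule: 48 h compound exposure at 30 °C, humidified; detection: absorbance at 615 nm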
# RAM network inh = blocks the yeast RAM network; S. cerevisiae dse1pr::URA3 reporter, 5-FOA growth OD615, 2 d; analog-sensitive cbk1-as2 kinase mutant strain; inhibition, % at 50 µM; 190,000 compounds, 1.8% hits;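 active means inhibition above a set limit, 3 SD over mean compound inhibition, cut at about 8.4% in these data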;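 further: 0% = DMSO-only wells with no growth and 100% = 10 µM 1-NA-PP1 full growth; inhibition rescues growth on 5-FOA so higher OD means more RAM inhibition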
# Yeast growth inh = yeast BB579 growth reduction in restrictive medium; S. cerevisiae BB579 growth, OD615, 48 h; inhibition, % at 10 µM; 140,000 compounds, 0.51% hits; AID 804;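 active means inhibition above a set limit, 3 SD over the mean compound inhibition, cut at about 44% in these data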
#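 System: DeaD yeast strain BB579; buffer or medium: CSMM-D dextrose restrictive medium; technique: OD at 615 nm; schedule: 4 h cell preincubation, 48 h compound exposure, 30 °C humidified; doses: single 10 µM dose; controls: amphotericin B 10 µg/mL, positive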
# Measles CPE = protection of cells from measles virus | protection (pct of control), % at 4 µM | 140,000 compounds, 1.5% hits | AID 841 | Measles virus-infected cells, CPE protection, absorbance; in the data active means protection mostly above about 24%, no sharp cut-off; inactive means mostly below about 26%
# Numbers without * were called inactive; nt = no result given. Most compounds without a hit are left out; they make up all but 3.8% or so of the library.
SMILES,Yeast lifespan up,RAM network inh,Yeast growth inh,Measles CPE
O=C(Nc1cccc(C(F)(F)F)c1)n1cc(-c2ccccn2)c(N2CCOCC2)n1,nt,2,nt,nt
COc1ccc(NC(=O)Cn2nnc(-c3ccccc3NS(=O)(=O)c3ccc(OC)cc3)n2)cc1,11,9.5*,-57,2
CCOC(=O)c1c(NC(=S)Nc2ccc(Cl)cc2)sc(C)c1C,-8,5,-42,8
COCCN1C(=O)N[C@@H](CCc2ccccc2)C(C(C)=O)=C1C,2,0,-10,33
Cn1c(=O)c2c(nc(SCC(=O)c3cccs3)n2Cc2ccc(F)cc2)n(C)c1=O,-8,2,-61,8
COc1ccc(NC(=O)Cn2c(=O)n(CC3CCCO3)c(=O)c3ccccc32)c(OC)c1 (stereo not drawn),nt,5,nt,nt
Cc1ccc(NC(=O)Cn2cc(S(=O)(=O)c3ccc(F)cc3)c(=O)c3cc(F)ccc32)cc1,2,8.5*,-24,8
O=C1Nc2ccccc2C(=O)N2CCCCC12 (stereo not drawn),nt,4,nt,nt
CCOc1cc(N2CCOCC2)c(OCC)cc1NC(=O)c1ccc(OC(C)C)cc1,nt,8.8*,nt,nt
CCOc1ccccc1NC(=S)/C(=C(\[O-])c1ccc2c(c1)OCCO2)[n+]1ccc(CC)cc1,-18,1,-42,28*
Oc1ccc(/C=N/N=C(c2ccccc2)c2ccccc2)c(O)c1O,-13,0,90*,15
O=C(CCC1COc2ccccc2O1)Nc1ccc(Cl)cn1 (stereo not drawn),-23,1,-36,6
C/C(=N\NC(=S)NCc1ccccc1)c1ccc(Br)cc1,nt,9.9*,nt,nt
O=C(CCNc1ccc(Cl)cc1)c1cccs1,-5,2,-41,28
Cc1ccc(OC/C(O)=C(\C#N)c2nc3ccccc3s2)cc1,28*,4,-29,12
COc1ccc(CN(C(=O)c2ccco2)c2ccc(C)c(C)c2)cc1,nt,-1,nt,nt
c1ccc2c(c1)CC(N1CCCCC1)c1ccccc1N2 (stereo not drawn),-11,2,3,42*
Fc1ccc(C2=Nn3c(nnc3-c3n[nH]c4c3CCC4)SC2)cc1,-8,1,-56,36*
CC(C)c1cc(C(C)C)c(S(=O)(=O)NNC(=O)c2ccncc2)c(C(C)C)c1,-1,0,11,12
O=C(/C=C/c1ccccc1)CC(O)(c1ccccc1)C(F)(F)C(F)F (stereo not drawn),40*,3,-42,14
Cc1cc(/C=N/n2cnnc2)c(C)n1-c1ccc(OCc2ccc(Cl)cc2)cc1,-7,1,8,48*
COc1ccc(-c2n[nH]c(C(F)(F)F)c2-c2cc3ccccc3o2)c(O)c1,-29,-1,100*,9
COc1ccc(N2CC(C(=O)OC(C)C(=O)c3ccccc3)CC2=O)cc1 (stereo not drawn),nt,1,nt,nt
COc1ccc(CN2C(=O)c3c(c(C)n(C)c3C)C2C(=O)NC2CCC(C)CC2)cc1 (stereo not drawn),nt,4,nt,nt
Cc1ccc(C)c(N(CC(=O)NC2CCCC2)C(=O)c2oc(C(C)(C)C)cc2C)c1,-4,9.5*,-38,8
SMILES,Yeast lifespan up,RAM network inh,Yeast growth inh,Measles CPE
CC(=O)Nc1ccc(S(=O)(=O)NC2(C(F)(F)F)NC(=O)N(C3CCCCC3)C2=O)cc1 (stereo not drawn),-13,3,-28,15
OC(CNCc1ccccc1Cl)C(F)(F)F (stereo not drawn),nt,0,nt,nt
Cc1cccc(-n2c(SCC(=O)Nc3ncc(Cl)cc3Cl)nc3ccccc32)c1,-6,5,-53,43*
O=C(NCc1ccc2c(c1)OCO2)c1ccc(COc2cc(Cl)ccc2Cl)o1,-4,9.4*,-42,19
CN(/C=C/C(=C\C=[N+](C)c1ccccc1)OCCCS(=O)(=O)[O-])c1ccccc1,nt,3,nt,nt
CCOC(=O)N1CCN(S(=O)(=O)c2ccc(F)c(C(=O)Nc3cccc(C)c3C)c2)CC1,45*,5,-52,2
COCCn1c(SCC(=O)Nc2nc(C)c(Cl)cc2Cl)nc2ccccc21,-7,0,-14,1
COc1ccc(S(=O)(=O)N2CCN(C(=O)c3ccco3)CC2)cc1OC,-12,0,20,57*
O=C(Nc1ccc(Cl)cc1)c1csc(-c2ccccc2)n1,-15,9.7*,-56,0
CCOc1ccc(/C=N/n2c(SC)nnc2-c2ccccc2)cc1OCC,-15,2,-47,11
COc1nc(Cl)cn(-c2ccc(C)cc2)c1=O,10,0,-18,2
COc1cc(Br)cc(CNc2ccc(F)c([N+](=O)[O-])c2)c1O,nt,8.9*,nt,nt
Nc1nc(Nc2ccc(Cl)cc2)n[nH]1,-15,1,-13,39*
Cc1cc(C)c(S(=O)(=O)N2CCOC2CNC(=O)C(=O)NCc2cccnc2)c(C)c1 (stereo not drawn),8,-1,-20,11
CCOC(=O)c1cc(C(C)=O)n2ccccc12,-29,2,-12,0
COCc1cc(C)nc(SCC[N+](C)(C)CC(=O)Nc2cccc(C(F)(F)F)c2)c1C#N,nt,-1,nt,nt
Cc1ccc(S(=O)(=O)c2cc3ccccc3oc2=Nc2ccc3c(c2)OCCO3)cc1,3,4,-41,7
Cn1c(=O)c2c(ncn2CC(=O)N/N=C/c2ccc(Br)s2)n(C)c1=O,6,1,-10,5
Cc1cc(NC(=O)CSc2ccc3nnc(-c4cccnc4)n3n2)no1,0,3,-10,44*
COc1ccccc1NC(=O)Cn1nnc(-c2ccccc2NS(=O)(=O)c2ccccc2)n1,-3,1,-27,23
CCOC(=O)c1sc(NC(C)=O)nc1-c1ccccc1,-6,1,-35,18
CCN(C(=O)CSc1cc(C)c2cccc(C)c2n1)C1CCS(=O)(=O)C1 (stereo not drawn),nt,-1,nt,nt
CCOC(=O)CSc1nc(-c2ccccc2)nc2c1oc1ccccc12,-12,8,-48,14
Cc1ccc(Cn2ncc3c(N4CCN(c5ccccc5C)CC4)ncnc32)cc1,-5,10*,-36,2
Cc1cc(N/C=C\c2nnnn2-c2ccc(F)cc2)no1,-2,1,-34,34*
SMILES,Yeast lifespan up,RAM network inh,Yeast growth inh,Measles CPE
Cc1c(Cl)c([N+](=O)[O-])nn1CC(=O)NC(C)C1CC2CCC1C2 (stereo not drawn),-6,2,-40,48*
CC(C(=O)NCCCc1ccccc1)c1ccc([N+](=O)[O-])cc1 (stereo not drawn),nt,2,nt,nt
COc1ccc(NC(=O)/C=C/c2cc(Br)ccc2OC)cc1,-9,1,-1,23*
CC(C)Cc1ccc(C(C)C(=O)OCC(=O)c2c[nH]c3ccccc23)cc1 (stereo not drawn),-5,10*,-27,4
CN=CC1=C(O)c2ccccc2C1=O,-14,0,-22,13
CS(=O)(=O)Nc1ccc2c(c1)C(=O)OC2,-2,0,-32,53*
CCOC(=O)c1c(-c2ccc(C)o2)csc1NC(=O)CSc1nnc(C)s1,-5,11*,-89,7
Cc1ccc(CNC(=O)c2ccc(Cn3nc(C)c(Cl)c3C)o2)cc1,-12,-1,99*,27

# Screening results deposited in PubChem BioAssay by several laboratories.
